Rows were chosen to be rich in hits. Some 3.1% of all compounds tested hit in one or more screens of this group.
hERG protect: hERG (human) protection from proarrhythmic block; Q12809; CHO-hERG, FluxOR thallium flux, dofetilide IC70 present; activation (rescue from dofetilide block), less the hit threshold, % at 10 µM; 310,000 compounds, 0.51% hits; AID 1511;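 active = activation above the mean of controls blocked by dofetilide plus 5 SD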;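 also: thallium influx through hERG after potassium depolarization seen as dye fluorescence rise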
Target sequence (Q12809 whole entry, looked up): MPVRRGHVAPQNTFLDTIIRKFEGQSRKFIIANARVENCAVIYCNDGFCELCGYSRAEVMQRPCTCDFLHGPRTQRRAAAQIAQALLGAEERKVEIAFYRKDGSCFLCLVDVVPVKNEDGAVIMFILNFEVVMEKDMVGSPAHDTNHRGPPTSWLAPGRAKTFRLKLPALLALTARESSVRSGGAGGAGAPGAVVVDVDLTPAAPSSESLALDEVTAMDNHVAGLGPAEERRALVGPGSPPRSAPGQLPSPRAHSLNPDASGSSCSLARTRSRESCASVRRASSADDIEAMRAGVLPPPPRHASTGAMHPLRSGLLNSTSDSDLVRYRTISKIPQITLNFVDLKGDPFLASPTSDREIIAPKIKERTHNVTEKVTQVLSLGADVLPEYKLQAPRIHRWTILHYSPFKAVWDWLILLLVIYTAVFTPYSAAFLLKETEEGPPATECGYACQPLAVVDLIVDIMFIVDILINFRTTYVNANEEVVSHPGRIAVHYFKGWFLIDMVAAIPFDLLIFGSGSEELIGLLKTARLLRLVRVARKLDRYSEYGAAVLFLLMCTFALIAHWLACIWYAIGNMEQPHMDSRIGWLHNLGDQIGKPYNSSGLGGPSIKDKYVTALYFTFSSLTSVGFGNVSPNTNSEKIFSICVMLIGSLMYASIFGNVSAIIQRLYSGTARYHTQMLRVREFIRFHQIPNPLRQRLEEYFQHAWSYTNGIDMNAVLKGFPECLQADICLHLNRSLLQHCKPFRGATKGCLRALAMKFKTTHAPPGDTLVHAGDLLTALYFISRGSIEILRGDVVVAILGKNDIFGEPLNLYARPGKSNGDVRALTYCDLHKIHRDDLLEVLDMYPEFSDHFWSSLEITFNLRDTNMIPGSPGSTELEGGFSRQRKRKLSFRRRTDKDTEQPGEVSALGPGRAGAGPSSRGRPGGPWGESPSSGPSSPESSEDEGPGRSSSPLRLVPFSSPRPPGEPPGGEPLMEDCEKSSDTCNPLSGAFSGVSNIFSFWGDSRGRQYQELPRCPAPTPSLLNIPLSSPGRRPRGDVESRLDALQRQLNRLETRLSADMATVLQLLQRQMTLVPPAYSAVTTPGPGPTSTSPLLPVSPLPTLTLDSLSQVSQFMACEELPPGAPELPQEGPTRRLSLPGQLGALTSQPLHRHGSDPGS
KCNK3 block: human KCNK3 channel inhibition, primary screen. O14649. B-score at 10 µM. 340,000 compounds, 0.84% hits. AID 602410. CHO-KCNK3 thallium flux, FluxOR fluorescence; stronger effect = lower value;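 active = B-score under library mean minus 4 SD, starting fluorescence ratio at most library mean plus 5 SD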;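 also: more negative B-score means stronger inhibition of thallium flux through KCNK3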
KCNQ1 act: potentiators or activators of human KCNQ1 potassium channel. AID 2648. CHO-K1 KCNQ1, thallium flux FluxOR fluorescence; stronger effect = higher value. 310,000 compounds, 0.35% hits. B-score at 10 µM;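 active = fluorescence ratio B-score, a plate-corrected score, at least three library SD, with initial intensity B-score within 5 SD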
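Assay system: CHO-K1 cells stably expressing KCNQ1. Medium: assay buffer for compound exposure, DMSO matched across wells. Timing: 37 °C overnight plating, 90-min dark dye load, 20-min compound pretreatment. Signal: kinetic FluxOR fluorescence, 10 s baseline plus 110 s post-stimulus.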
KCNK9 inh: inhibitors of human KCNK9 two-pore domain potassium channel; B-score at 10 µM; Q9NPC2; HEK293 KCNK9, FluxOR thallium flux fluorescence; stronger effect = lower value; 310,000 compounds, 1.2% hits;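 active = ratio B-score over 3 SD below the library mean, with starting fluorescence within 5 SD of its mean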;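 also: negative B-score means less thallium flux so channel inhibition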
KCNQ1 block: blocks the human KCNQ1 potassium channel; CHO-K1 KCNQ1, FluxOR thallium flux fluorescence; stronger effect = higher value; P51787; B-score at 10 µM; 310,000 compounds, 1.3% hits;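 active = compounds whose thallium flux B-score, printed positive for inhibition, exceeds three library SD while starting fluorescence stays within three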;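 also: channel opened by potassium depolarization with thallium stimulus after 20 min compound exposure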
KCNK9 inh conf: human KCNK9 inhibitor confirmation; shares compounds with KCNK9 inh; HEK293 KCNK9 cells, FluxOR thallium flux fluorescence; inhibition, % at 10 µM; 4,900 compounds, 43% hits; AID 492992;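 active = thallium signal inhibited by more than 5 SD of the compound-free buffer control wells, on both duplicate plates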;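 also: 0% = assay buffer control wells without compound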
Kir21 sel: tests whether KCNK9 modulators also affect mouse Kir2.1; shares compounds with KCNK9 inh; 4,900 compounds, 4% hits; Kir2.1 cells, FluxOR thallium flux fluorescence; inhibition, % at 10 µM; AID 492993;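 active = thallium signal drop more than 5 SD beyond the mean of the no-compound control wells, seen in both duplicate plates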;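 also: signal is fluorescence rise after thallium addition divided by baseline fluorescence; plate controls were assay buffer only for no effect and full block by chlorpromazine control for full effect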
KCNK9 uninduced: non-induced cell nonspecific activity of KCNK9 modulators. AID 492997. 4,900 compounds, 40% hits. shares compounds with KCNK9 inh. inhibition, % at 10 µM. non-induced KCNK9-HEK293, FluxOR thallium flux;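 active = thallium signal drop beyond 5 SD of the untreated control mean, on both duplicate plates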;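 also: plate controls were buffer only IC0 wells for no effect and SID17386958 at its maximal inhibitory level for full effect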
* marks the source's active call; other numbers are inactive results; i = inactive; . = no result shown.

SMILES | hERG protect | KCNK3 block | KCNQ1 act | KCNK9 inh | KCNQ1 block | KCNK9 inh conf | Kir21 sel | KCNK9 uninduced
CCOc1ccc(NS(=O)(=O)c2ccc(C(=O)N(C)Cc3cccc(OC)c3OC)cc2)cc1 | -12 | i | i | i | i | i | i | i
COc1ccc(/C=C2\CN(Cc3ccccc3)C/C(=C\c3ccc(OC)cc3OC)C2=O)c(OC)c1 | -22 | i | i | i | i | . | . | .
COC(=O)Cc1c(C)c2ccc(OCC(=O)c3ccc(OC)c(OC)c3)cc2oc1=O | -1 | . | i | i | i | . | . | .
CCCSc1nc(=S)n(Cc2ccccc2)c(C)c1C(C)=O | -5 | i | i | -13* | i | 66%* | i | i
O=C(N/N=C/c1cc(Cl)cc([N+](=O)[O-])c1O)c1cc(-c2ccccn2)nc2ccccc12 | -18 | i | i | i | i | i | i | 28%*
CCOC(=O)C1=C(CSc2nc(-c3ccccc3)ccc2C#N)OC(N)=C(C#N)C1c1cccnc1 (stereo not given) | -11 | -17* | i | -18* | i | 68%* | i | 40%*
Cc1nc(NC(=O)c2ccccc2)sc1C1(C)CC(c2c(Cl)cccc2Cl)=NO1 (stereo not given) | -17 | i | i | -9.8* | i | 55%* | i | 36%*
CC(=O)Nc1nnc(S(=O)(=O)N2CCN(c3ccc([N+](=O)[O-])cc3Cl)CC2)s1 | -9 | i | i | i | i | . | . | .
CCOC(=O)C1=C(C(=O)OCC)c2ccc(OC)c(OC)c2C1 | . | i | . | . | . | . | . | .
O=C(NCC1CC1)C1(C(F)(F)F)CC(CCc2ccccc2)CCCO1 (stereo not given) | -8 | i | i | i | i | i | i | i
CC(C)(C)OC(=O)N1CCC(C(=O)Nc2cccc(C(=O)NC3CC3)c2)CC1 | . | i | . | . | . | . | . | .
COc1ccccc1-c1nnc(SC/C(O)=C(\C#N)c2nc3ccccc3[nH]2)n1C1CCCCC1 | -4 | i | i | -12* | i | 72%* | i | i
Nc1cc(C(F)(F)F)ccc1Nc1ccccc1 | -6 | i | i | i | i | . | . | .
Cc1ccc(C2N(C)c3ccccc3-c3nc4ccccc4n32)o1 (stereo not given) | -11 | i | i | -11* | i | 32%* | i | 30%*
Cc1cccc(OCC(=O)N(C)c2c(N)n(Cc3ccccc3)c(=O)[nH]c2=O)c1C | . | i | . | . | . | . | . | .
CCC(C)n1c(SCC(=O)Nc2ccccc2C(F)(F)F)nc2ccsc2c1=O (stereo not given) | -10 | i | i | -8.9* | i | 26%* | i | 26%*
CCOC(=O)CSCC(=O)Nc1c(C(=O)C2CC2)oc2ccccc12 | -12 | i | i | i | i | . | . | .
O=C(Nc1cccc(NC(=O)c2cc([N+](=O)[O-])ccc2Cl)n1)c1cc([N+](=O)[O-])ccc1Cl | -12 | -9.9* | i | -8.2* | i | i | i | 26%*
COc1nsnc1NS(=O)(=O)c1ccc(NC(=S)NC(=O)c2cccnc2)cc1 | -12 | i | i | i | i | . | . | .
CCCCn1c(SCc2nc(N)nc(Nc3ccccc3C)n2)nc2ccccc2c1=O | -4 | i | i | -9.5* | i | 40%* | i | i
Cc1cc(C)cc(C(=O)N2CC(C)SC2=Nc2cccc(S(=O)(=O)N(C)C)c2)c1 (stereo not given) | -1 | i | i | -12* | i | 64%* | i | 34%*
COc1ccccc1N1CCN(Cc2cc3c(cc2Br)OCCO3)CC1 | -8 | i | i | i | i | i | i | i
O=c1cc(/C=C/c2ccccc2)oc2c1ccc1ccccc12 | -15 | i | i | -8.3* | i | i | i | i
CC(C(=O)NC1C=CS(=O)(=O)C1)N1C(=O)/C(=C/c2cccc(Cl)c2)SC1=S (stereo not given) | -7 | i | i | i | i | i | i | i
Cc1ccc(SC[C@H](C)CN2CC[C@H](C)CCC2=O)cc1 | -8 | i | i | i | i | i | i | i
SMILES | hERG protect | KCNK3 block | KCNQ1 act | KCNK9 inh | KCNQ1 block | KCNK9 inh conf | Kir21 sel | KCNK9 uninduced
Cc1ccc(C(=O)Nc2nnc(NC(=S)Nc3ccccc3)s2)cc1 | -12 | i | i | i | i | i | i | i
Cc1ccc(CCNc2ncnc(Cl)c2N)cc1 | . | i | . | . | . | . | . | .
CN(CC(=O)Nc1ccc(OC(F)(F)F)cc1)C1CCCCC1 | -6 | i | i | i | i | . | . | .
COc1ccc(CCNc2ncnc3[nH]ncc23)cc1OC | -14 | i | i | i | i | . | . | .
COc1ccc(C2c3cc4c(cc3OC(N3CCOCC3)C2C)OCO4)c(OC)c1 (stereo not given) | . | i | . | . | . | . | . | .
Cc1ccccc1NC(=O)/C(=C/c1ccccc1)c1ccccc1 | -7 | i | i | i | i | . | . | .
O=c1oc2cc(O[C@@H]3OC[C@@H](O)[C@H](O)[C@H]3O)ccc2c2ccccc12 | -5 | i | i | i | i | . | . | .
COc1ccc2c(C)c(C(=O)N3CCN(Cc4ccccc4)CC3)oc2c1 | -8 | i | i | i | i | i | i | i
CC(=O)Nc1ccc(C(=O)COC(=O)C2CCCCC2)c(F)c1 | . | i | . | . | . | . | . | .
CC(C)(C)NCC(O)COc1ccccc1C(=O)CCc1ccccc1 (stereo not given) | 1 | i | i | i | i | . | . | .
O=C(CCSc1ccc(Cl)c(Cl)c1)NC12CC3CC(CC(C3)C1)C2 | -7 | i | i | i | i | i | i | i
CC(C)(C)OC(=O)[C@H](Cc1ccccc1)NC(=O)c1nc[nH]c1C(=O)N1CCc2ccccc2C1 | -12 | i | i | i | i | i | i | i
COc1ccc(CN(CCCN2CCOCC2)C(=O)Nc2ccccc2)cc1OC | -11 | i | i | i | i | . | . | .
CN1CCC(N(C)C(=S)NCCc2ccccc2)CC1 | -3 | i | i | i | i | . | . | .
CC(C)[C@H](NC(=O)c1ccccc1)C(=O)OCC(=O)c1c(N)n(C)c(=O)n(C)c1=O | . | i | . | . | . | . | . | .
NS(=O)(=O)c1cccc(NC(=O)CN2CCc3ccccc32)c1 | -11 | i | i | i | i | . | . | .
CN(Cc1ccccc1F)C(=O)c1cccc(NC(=O)CC2SC(N3CCCCC3)=NC2=O)c1 (stereo not given) | . | i | . | . | . | . | . | .

Compound activity from PubChem.
